# Test results taken from ChEMBL document CHEMBL3414496, “Synthesis and biological evaluation of novel 2-heteroarylimino-1,3-thiazolidin-4-ones as potential anti-tumor agents” (Eur J Med Chem, 2015).
# The source made the active and inactive calls. No cut-off for these calls is given here.
# How the values were obtained:
# [1] = test system: HT-29; assay: Induction of GCL expression in human HT-29 cells at 1.5 uM after 24 hrs by Western blotting method; format: functional
# In short: (§1)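 HT29 whole-cell lysates in Hepes/KOH pH 7.5 with EDTA, KCl, NP40, DTT, protease inhibitors; 50 µg protein on 10–15% SDS-PAGE, nitrocellulose, overnight 4°C primary antibody (GCL 1:500, HO-1 1:1000), HRP secondary, chemiluminescence. Bands normalized to GAPDH (1:10 000), DMSO ratio set at 1.00; representative of three independent experiments.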
# [2] = test system: HT-29; assay: Induction of HO1 expression in human HT-29 cells at 1.5 uM after 2 hrs by Western blotting method; format: functional; in short: as §1
# [3] = test system: HT-29; assay: Induction of HO1 expression in human HT-29 cells at 1.5 uM after 6 hrs by Western blotting method; format: functional; in short: as §1
# [4] = test system: HT-29; assay: Induction of NQO1 expression in human HT-29 cells at 1.5 uM after 2 hrs by Western blotting method; format: functional
# In short: (§2)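 Whole-cell lysates from treated HT29 cells in pH 7.5 Hepes/KOH buffer with EDTA, KCl, Igepal, DTT and protease inhibitors. 50 µg protein run on 10-15% SDS-PAGE and transferred to nitrocellulose. Probed overnight at 4°C with anti-HO-1 (1:1 000), anti-NQO1 (1:1 000) or anti-GCL (1:500), then HRP secondary for 45 min and chemiluminescence. Bands normalized to GAPDH (1:10 000), with the DMSO ratio set to 1.00. Representative of three experiments.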
# [5] = test system: HT-29; assay: Induction of GCL expression in human HT-29 cells at 1.5 uM after 2 hrs by Western blotting method; format: functional; in short: as §1
# [6] = test system: HT-29; assay: Induction of NQO1 expression in human HT-29 cells at 1.5 uM after 6 hrs by Western blotting method; format: functional; in short: as §2
# [7] = test system: HT-29; assay: Induction of HO1 expression in human HT-29 cells at 1.5 uM after 24 hrs by Western blotting method; format: functional; in short: as §1
# [8] = test system: HT-29; assay: Induction of HO1 expression in human HT-29 cells at 1.5 uM after 4 hrs by Western blotting method; format: functional; in short: as §1
# [9] = test system: HT-29; assay: Induction of GCL expression in human HT-29 cells at 1.5 uM after 6 hrs by Western blotting method; format: functional; in short: as §1
# [10] = test system: HT-29; assay: Induction of NQO1 expression in human HT-29 cells at 6.4 uM after 4 hrs by Western blotting method; format: functional; in short: as §2
# [11] = test system: HT-29; assay: Induction of GCL expression in human HT-29 cells at 6.4 uM after 6 hrs by Western blotting method; format: functional; in short: as §1
# [12] = test system: HT-29; assay: Induction of HO1 expression in human HT-29 cells at 6.4 uM after 4 hrs by Western blotting method; format: functional; in short: as §1
# [13] = test system: HT-29; assay: Induction of HO1 expression in human HT-29 cells at 6.4 uM after 2 hrs by Western blotting method; format: functional; in short: as §1
# [14] = test system: HT-29; assay: Induction of NQO1 expression in human HT-29 cells at 6.4 uM after 24 hrs by Western blotting method; format: functional; in short: as §2
# [15] = test system: HT-29; assay: Induction of GCL expression in human HT-29 cells at 6.4 uM after 2 hrs by Western blotting method; format: functional; in short: as §1
# [16] = test system: HT-29; assay: Induction of GCL expression in human HT-29 cells at 6.4 uM after 4 hrs by Western blotting method; format: functional; in short: as §1
# [17] = test system: HT-29; assay: Induction of NQO1 expression in human HT-29 cells at 6.4 uM after 2 hrs by Western blotting method; format: functional; in short: as §2
# [18] = test system: HT-29; assay: Induction of GCL expression in human HT-29 cells at 10 uM after 24 hrs by Western blotting method; format: functional; in short: as §1
# [19] = test system: HT-29; assay: Induction of HO1 expression in human HT-29 cells at 10 uM after 4 hrs by Western blotting method; format: functional; in short: as §1
# [20] = test system: HT-29; assay: Induction of NQO1 expression in human HT-29 cells at 10 uM after 6 hrs by Western blotting method; format: functional; in short: as §2
# [21] = test system: HT-29; assay: Induction of HO1 expression in human HT-29 cells at 10 uM after 2 hrs by Western blotting method; format: functional; in short: as §1
# [22] = test system: HT-29; assay: Induction of GCL expression in human HT-29 cells at 10 uM after 2 hrs by Western blotting method; format: functional; in short: as §1
# [23] = test system: HT-29; assay: Induction of ROS generation in human HT-29 cells at cytotoxic IC50 level after 30 mins by DCF-DA staining based fluorescence assay; format: functional, cell-based
# In short: (§3)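 HT29 cells treated two days after seeding, then loaded with 50 µM DCF-DA for 15 min at 37°C. Cells trypsinized, washed and resuspended in PBS, and 30 000 cells/sample read by flow cytometry (FL-1). Expressed as % of DMSO-treated cells; […] for 1 h served as positive control. Triplicates from three independent experiments.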
# [24] = test system: HT-29; assay: Induction of NQO1 expression in human HT-29 cells at 10 uM after 4 hrs by Western blotting method; format: functional; in short: as §2
# [25] = test system: HT-29; assay: Induction of HO1 expression in human HT-29 cells at 10 uM after 24 hrs by Western blotting method; format: functional; in short: as §1
# [26] = test system: HT-29; assay: Induction of NQO1 expression in human HT-29 cells at 10 uM after 2 hrs by Western blotting method; format: functional; in short: as §2
# [27] = test system: HT-29; assay: Induction of NQO1 expression in human HT-29 cells at 3.8 uM after 24 hrs by Western blotting method; format: functional; in short: as §2
# [28] = test system: HT-29; assay: Induction of GCL expression in human HT-29 cells at 3.8 uM after 4 hrs by Western blotting method; format: functional; in short: as §1
# [29] = test system: HT-29; assay: Induction of GCL expression in human HT-29 cells at 3.8 uM after 2 hrs by Western blotting method; format: functional; in short: as §1
# [30] = test system: HT-29; assay: Induction of HO1 expression in human HT-29 cells at 3.8 uM after 24 hrs by Western blotting method; format: functional; in short: as §1
# [31] = test system: HT-29; assay: Induction of NQO1 expression in human HT-29 cells at 3.8 uM after 2 hrs by Western blotting method; format: functional; in short: as §2
# [32] = test system: HT-29; assay: Induction of GCL expression in human HT-29 cells at 3.8 uM after 6 hrs by Western blotting method; format: functional; in short: as §1
# [33] = test system: HT-29; assay: Induction of NQO1 expression in human HT-29 cells at 3.8 uM after 6 hrs by Western blotting method; format: functional; in short: as §2
# [34] = test system: HT-29; assay: Induction of NQO1 expression in human HT-29 cells at 3.8 uM after 4 hrs by Western blotting method; format: functional; in short: as §2
# [35] = test system: HT-29; assay: Induction of GCL expression in human HT-29 cells at 3.8 uM after 24 hrs by Western blotting method; format: functional; in short: as §1
# [36] = test system: HT-29; assay: Induction of HO1 expression in human HT-29 cells at 3.8 uM after 2 hrs by Western blotting method; format: functional; in short: as §1
# [37] = test system: HT-29; assay: Induction of HO1 expression in human HT-29 cells at 3.8 uM after 4 hrs by Western blotting method; format: functional; in short: as §1
# [38] = test system: HT-29; assay: Inhibition of cell growth in human HT-29 cells assessed as mitotic index ratio in presence of 1 mM ascorbic acid (reference value: 1.08 +/- 0.04); format: functional
# [39] = test system: HT-29; assay: Induction of ROS generation in human HT-29 cells at 2.5 uM after 3 hrs by DCF-DA staining based fluorescence assay; format: functional, cell-based; in short: as §3
# [40] = test system: HT-29; assay: Induction of redox status changes in human HT-29 cells assessed as ROS content in presence of 1 mM ascorbic acid by DCF-DA staining based fluorescence assay (reference value: 64.7 +/- 2.6%)
smiles,measurement,setting,value
CN(C)c1ccc(/C=C2\S/C(=N\c3csc(-c4ccc(Cl)cc4)c3)NC2=O)cc1,fold change (FC),[1],1.52
same,fold change (FC),[2],1
same,fold change (FC),[3],1
same,fold change (FC),[4],1.15
same,fold change (FC),[5],0.9
same,fold change (FC),[6],1.26
same,fold change (FC),[7],1
same,fold change (FC),[8],1
same,fold change (FC),[9],0.99
Cc1ccc(/C=C2\S/C(=N\c3csc(-c4ccc(Cl)cc4)c3)NC2=O)cc1,fold change (FC),[10],2.59
same,fold change (FC),[11],2.25
same,fold change (FC),[12],1
same,fold change (FC),[13],1
same,fold change (FC),[14],1.6
same,fold change (FC),[15],1.93
same,fold change (FC),[16],2.54
same,fold change (FC),[17],2.23
COc1ccc(/C=C2\S/C(=N\c3csc(-c4ccc(Cl)cc4)c3)NC2=O)cc1OC,fold change (FC),[18],1.11
same,fold change (FC),[19],1
same,fold change (FC),[20],1.23
same,fold change (FC),[21],1
same,fold change (FC),[22],0.96
same,Activity,[23],Active
same,fold change (FC),[24],1.26
same,fold change (FC),[25],1
same,fold change (FC),[26],1.04
COc1ccc(/C=C2\S/C(=N\c3csc(-c4ccc(Cl)cc4)c3)NC2=O)cc1,fold change (FC),[27],0.88
same,fold change (FC),[28],1.49
same,fold change (FC),[29],1.22
same,fold change (FC),[30],1
same,fold change (FC),[31],1.16
same,fold change (FC),[32],1.69
same,fold change (FC),[33],0.9
same,fold change (FC),[34],0.87
same,fold change (FC),[35],1.55
same,fold change (FC),[36],1
same,fold change (FC),[37],1
CN(C)c1ccc(/C=C2\S/C(=N\c3nc(-c4ccc(Cl)cc4)cs3)NC2=O)cc1,Ratio,[38],0.09
same,Activity,[39],Active
same,Activity,[40],158.8%
